PubChem BioAssay
Unmarked numbers belong to inactive results. Records with an inconclusive call do not appear. Active and inactive are the calls of the source.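 Rule for the calls, unless noted: active = viability increase at or above a cutoff of the median across tested compounds plus 3 SD (cut at about 8.5% in these data, passing the limit was not always enough); inconclusive = some gains above the cutoff, reason not given; inactive = the rest.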

Legend:
[1] = S. cerevisiae growth inhibition in permissive medium (OD615), pilot counter-assay for S. cerevisiae lifespan shortening project, permissive growth control (AID 705;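 active = growth inhibition above 25% in both replicates, a cutoff set 3 SD above the mean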); conditions: OD615, 24 h, at 10 µM, stronger effect = higher value
Method in brief: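 Timing: 24 h exposure, 30 °C / Material: Saccharomyces cerevisiae strain carrying genetically modified DeaD replicative-lifespan system / Signal: OD at 615 nm / Compound: 10 µM single dose, 0.25% DMSO / Medium: SC raffinose/galactose permissive medium / Evaluation: reduction in yeast growth (OD615)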

[2] = S. cerevisiae growth inhibition in restrictive medium, OD615, pilot screen, restrictive growth control, yeast lifespan reduction project (AID 706;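 active = growth inhibition above a set limit, 3 SD over mean compound inhibition, in both replicates, cut at about 43% in these data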;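 note: modified DeaD lifespan yeast strain shifted to restrictive glucose medium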); conditions: OD615, 48 h, at 10 µM, stronger effect = higher value
Method in brief: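 System: Engineered S. cerevisiae DeaD strain | Detection: OD615 | Buffer or medium: CSMM-D glucose medium | Doses: 10 µM compound, 0.25% DMSO | Timing: 4 h pre-growth plus 48 h compound exposure, 30 °C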

[3] = doxorubicin toxicity protection in MRP-1 cells – H69AR cells, CellTiter-Glo, duplicate, MRP-1 activator project, pilot screen (AID 807); conditions: H69AR viability with doxorubicin, CellTiter-Glo luminescence; at 10 µM; stronger effect = higher value;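 note: compound pretreatment 18-22 h then 72 h combined with doxorubicin; 0% = doxorubicin alone and 100% = vehicle without doxorubicin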
[4] = viability of HCT116 without oncogenic beta-catenin – human colon tumor cells, pilot screen (AID 823;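 active = cell viability at or below a set limit in both duplicate runs, the limit being the all-compound median minus 4 SD, cut at about 23% in these data, passing the limit was not always enough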;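 note: 0% = wells killed by 20 µM Hyamine and 100% = untreated DMSO cell wells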); conditions: HCT116 beta-catenin knockout viability, CellTiter-Glo, 60 h; at 10 µM; stronger effect = lower value
[5] = viability of PTEN-null HCT116 cells – cell-based, HCT116 clonal line, CellTiter-Glo, pilot screen (AID 824;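 active = viability at or below 27.92% in each of two runs, the all-compound median minus 4 SD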;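 note: 0% = 20 µM Hyamine control and 100% = vehicle cell control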); conditions: HCT116 PTEN-deleted viability, 60 h, at 10 µM, stronger effect = lower value
[6] = RAM pathway blockade in budding yeast – dse1pr::URA3 reporter, 5-FOA selection, pilot screen (AID 869;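 active = inhibition over a set limit, the all-compound mean plus 3 SD, in both replicate runs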;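 note: 0% = DMSO wells with no growth and 100% = 10 µM 1-NA-PP1 with full growth; RAM network block rescues cells from 5-FOA so hits raise OD615 growth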); conditions: S. cerevisiae dse1pr::URA3 5-FOA growth, OD615, 2 d; at 10 µM; stronger effect = higher value; strain carries analog-sensitive mutant Cbk1 kinase
[7] = RAM signaling pathway blockade in yeast – S. cerevisiae, Pdr1DBD-CYC8 efflux-inhibited sensitized strain, primary screen (AID 1298;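 active = RAM network inhibition above 8.4% in each of two replicates, 3 SD over the compound average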;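 note: 0% = DMSO untreated cells without growth and 100% = 10 µM 1-NA-PP1 full growth; higher means more yeast growth rescued from 5-FOA killing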); conditions: S. cerevisiae cbk1-as DSE1-URA3 strain, 5-FOA growth OD615, 2 d; at 50 µM; stronger effect = higher value

| Structure (SMILES) | growth inhibition [1] [%] | growth inhibition [2] [%] | viability increase [3] [%] | viability [4] | viability [5] | inhibition [6] [%] | RAM network inhibition [7] [%] |
| --- | --- | --- | --- | --- | --- | --- | --- |
| CC1(C)SCC2C(=O)N3C(CSC3(C)C)C(=O)N21 (stereo not drawn) | 2.82 | -6.7 | 0.02 | 107% | 96.2% | 1.5 | 4.22 |
| COc1ccc(NC(=O)C2CCN(S(=O)(=O)c3cccnc3)CC2)cc1Cl | -8.66 | -13.1 | -3.56 | 97.3% | 100% | 1.77 | 2.55 |
| Cc1cc(NS(=O)(=O)c2ccc(NC(=O)Nc3ccccc3)cc2)no1 | 4.26 | -7.87 | 1.41 | 101% | 103% | 1.92 | 1.02 |
| CCOc1ccc(C(=O)Nc2c3c(nn2-c2ccc(C)cc2)CS(=O)C3)cc1OCC (stereo not drawn) | 2.17 | -3.32 | -1.84 | 97.6% | 104% | 2.23 | 8.77 |
| Cn1c(Cn2c(=O)sc3ccccc32)nnc1SCC(=O)NCC1CCCO1 (stereo not drawn) | -6.81 | -7.68 | -1.15 | 99.3% | 90% | 0.85 | 2.22 |
| Cc1cccc(N(C)S(=O)(=O)c2cccc3nsnc23)c1 | -12 | -17.9 | -4.32 | 92.5% | 89% | 0.325 | 4.78 |
| Cc1nc(N2CCCCC2)c2sc(=S)n(C)c2n1 | -7.24 | 7.63 | 1.13 | 82.2% | 81.9% | 0.955 | 2.15 |
| O=C(NCC(c1cccs1)N1CCOCC1)c1cc2ccccc2o1 (stereo not drawn) | -2.08 | -15.1 | -1.69 | 99.3% | 100% | 0.345 | 0.26 |
| CSc1nc(C)nc2c1c(=O)n(C)c(=O)n2C | 9.37 | 6.23 | -1.42 | 108% | 94.2% | 0.68 | 0.26 |
| COc1ccc(Nc2nc(C)cc(C)c2C#N)cc1OC | -2.02 | 5.43 | 1.79 | 107% | 107% | 0.715 | 1.79 |
| O=C(NC1CCCCC1)c1ccc(S(=O)(=O)N2CCOCC2)cc1 | -2.04 | -2.56 | 0.17 | 104% | 101% | 0.855 | -0.73 |
| CCCCOc1ccc(/C(N)=N/O)cc1 | 7.3 | 0.775 | -5.85 | 93.5% | 93.7% | 0.44 | 1.83 |
| CCSCCOC(=O)C1=C(C)NC(=O)NC1c1ccc2c(c1)OCO2 (stereo not drawn) | 3.31 | 3.72 | -1.35 | 94.3% | 94.5% | 2.05 | 0.41 |
| O=C(O)c1ccc(CSc2nnc(-c3ccco3)o2)cc1 | 7.71 | 9.04 | 0.19 | 108% | 96.6% | 0.595 | 3.22 |
| COc1ccc(-n2nnnc2S(=O)(=O)CC(=O)N2CCCCC2)cc1 | -2.05 | 6.43 | -9.59 | 1.47% (active) | 2.74% (active) | 0.75 | -0.17 |
| CC(=NCc1cccnc1)C1=C(O)c2ccccc2C1=O | -0.03 | 9.76 | -0.85 | 97.2% | 96.4% | 0.665 | -0.3 |
| CCOC(=O)c1cnc2ccc(Br)cc2c1NCC(C)O (stereo not drawn) | -11.9 | -9.36 | -4.28 | 91.4% | 89.2% | 1.19 | 2.79 |
| O=C(CCCOc1ccccc1)n1nnc2ccccc21 | -10.8 | -9.88 | -1.21 | 98.9% | 100% | 0.75 | 0.05 |
| NS(=O)(=O)c1ccc(CCNC(=O)NC2(C(F)(F)F)Oc3ccccc3O2)cc1 | -2.1 | -6.81 | -6.42 | 63.4% | 80.3% | 0.12 | 3.68 |
| O=C(NCCCN1CCN(c2ccccc2F)CC1)C1CCCN(S(=O)(=O)c2cnc[nH]2)C1 (stereo not drawn) | 4.25 | 2.15 | 1.39 | 95.1% | 102% | -0.46 | 0.21 |
| O=C(NC1CCCCC1)N1CCC(n2c(=O)[nH]c3ccccc32)CC1 | -8.88 | -10.8 | 1.07 | 91.1% | 89.6% | 2.25 | 5.7 |
| CCOCCn1c(CN(Cc2ccccc2)Cc2ccccc2)nc2c1c(=O)n(C)c(=O)n2C | 0.79 | 12.6 | -2.62 | 64.7% | 57.6% | 1.48 | 5.44 |
| COC(=O)c1c(N2C(=O)CCC2=O)sc2c1CCCC2 | -1.48 | 0.535 | -2.89 | 102% | 93.4% | 1.26 | -1.57 |
| COc1cccc(C(=O)NCc2cn3ccsc3n2)c1 | -16.9 | 4.09 | -1.05 | 110% | 92.4% | 2.06 | 3.48 |
